Assay results: ChEMBL document CHEMBL2021842, “COMPARE analysis of the toxicity of an iminoquinone derivative of the imidazo[5,4-f]benzimidazoles with NAD(P)H:quinone oxidoreductase 1 (NQO1) activity and computational docking of quinones as NQO1 substrates” (Bioorg Med Chem, 2012)

Columns and labels:
HCC 2998 = test: Growth inhibition of human HCC2998 cells assessed as cell growth at 10 uM relative to untreated control; assay type: functional; conditions: read-out: Activity
Method in brief: (§1)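 NCI DTP 60-cell-line screen, first stage: a single 10 µM dose of compound given to the human tumour panel. Result reported as percent growth relative to control, on a mean growth graph.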

A549 = test: Growth inhibition of human A549 cells assessed as cell growth at 10 uM relative to untreated control; assay type: functional; conditions: read-out: Activity; method in brief: as §1
HT-29 = test: Growth inhibition of human HT-29 cells assessed as cell growth at 10 uM relative to untreated control; assay type: functional; conditions: read-out: Activity; method in brief: as §1
NCI-H522 = test: Growth inhibition of human NCI-H522 cells assessed as cell growth at 10 uM relative to untreated control; assay type: functional; conditions: read-out: Activity
Method in brief: (§2)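 First stage of the NCI DTP 60 human tumour cell-line screen. Cells were exposed to a single dose of 10 µM. Output is reported as growth % relative to control.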

LOX IMVI = test: Growth inhibition of human LOXIMVI cells assessed as cell growth at 10 uM relative to untreated control; assay type: functional; conditions: read-out: Activity; method in brief: as §1
SK-MEL-2 = test: Growth inhibition of human SK-MEL-2 cells assessed as cell growth at 10 uM relative to untreated control; assay type: functional; conditions: read-out: Activity; method in brief: as §2
T47D = test: Growth inhibition of human T47D cells assessed as cell growth at 10 uM relative to untreated control; assay type: functional; conditions: read-out: Activity
Method in brief: (§3)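 This is the first stage of the NCI DTP 60-human-tumour-cell-line screen, covering nine tissue types. Cells receive a single dose of the test compound, and the output is reported as mean growth %.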

RXF 393 = test: Growth inhibition of human RXF393 cells assessed as cell growth at 10 uM relative to untreated control; assay type: functional; conditions: read-out: Activity; method in brief: as §2
SK-MEL-5 = test: Growth inhibition of human SK-MEL-5 cells assessed as cell growth at 10 uM relative to untreated control; assay type: functional; conditions: read-out: Activity; method in brief: as §2
SR = test: Growth inhibition of human SR cells assessed as cell growth at 10 uM relative to untreated control; assay type: functional; conditions: read-out: Activity; method in brief: as §3
PC-3 = test: Growth inhibition of human PC3 cells assessed as cell growth at 10 uM relative to untreated control; assay type: functional; conditions: read-out: Activity; method in brief: as §2
K562 = test: Growth inhibition of human K562 cells assessed as cell growth at 10 uM relative to untreated control; assay type: functional; conditions: read-out: Activity; method in brief: as §1
786-0 = test: Growth inhibition of human 786-0 cells assessed as cell growth at 10 uM relative to untreated control; assay type: functional; conditions: read-out: Activity; method in brief: as §1
[1] = Cytotoxicity against human GM00637 cells assessed as reduction in mean cell viability after 72 hrs by MTT assay; assay type: cell-based; conditions: GM00637, 72 h
Method in brief: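 SV40-transformed normal skin fibroblasts (GM00637) in MEM Eagle–Earle BSS with 15% heat-inactivated FBS, 2 mM L-glutamine, 2× amino acids and vitamins. Seeded at 10,000 cells/well and left 24 h to adhere. Ethanol-delivered compound (1% final) for 72 h at 37 °C, 5% CO₂. MTT formazan in DMSO read at 550/690 nm. Viability relative to vehicle; IC₅₀ by nonlinear regression.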

ACHN = test: Growth inhibition of human ACHN cells assessed as cell growth at 10 uM relative to untreated control; assay type: functional; conditions: read-out: Activity; method in brief: as §1
NCI-H322M = test: Growth inhibition of human NCI-H322M cells assessed as cell growth at 10 uM relative to untreated control; assay type: functional; conditions: read-out: Activity; method in brief: as §2
CCRF-CEM = test: Growth inhibition of human CCRF-CEM cells assessed as cell growth at 10 uM relative to untreated control; assay type: functional; conditions: read-out: Activity; method in brief: as §1
A498 = test: Growth inhibition of human A498 cells assessed as cell growth at 10 uM relative to untreated control; assay type: functional; conditions: read-out: Activity; method in brief: as §1
MOLT-4 = test: Growth inhibition of human MOLT4 cells assessed as cell growth at 10 uM relative to untreated control; assay type: functional; conditions: read-out: Activity; method in brief: as §2
MDA-MB-231 = test: Growth inhibition of human MDA-MB-231 cells assessed as cell growth at 10 uM relative to untreated control; assay type: functional; conditions: read-out: Activity; method in brief: as §2
DU-145 = test: Cytotoxicity against human DU145 cells assessed as reduction in mean cell viability after 72 hrs by MTT assay; assay type: functional, cell-based; conditions: DU-145, 72 h
Method in brief: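 DU-145 prostate cells in RPMI-1640 with 10% heat-inactivated FBS, penicillin–streptomycin and 2 mM L-glutamine. Seeded at 2000 cells/well and left 24 h to adhere. Compound added in ethanol (1% final) for 72 h at 37 °C, 5% CO₂, with ethanol-only controls. Formazan dissolved in DMSO and read at 550 nm (690 nm reference). IC₅₀ derived by nonlinear regression of viability versus vehicle.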

SF-539 = test: Growth inhibition of human SF539 cells assessed as cell growth at 10 uM relative to untreated control; assay type: functional; conditions: read-out: Activity; method in brief: as §2
CAKI-1 = test: Growth inhibition of human Caki1 cells assessed as cell growth at 10 uM relative to untreated control; assay type: functional; conditions: read-out: Activity; method in brief: as §1
SNB-19 = test: Growth inhibition of human SNB19 cells assessed as cell growth at 10 uM relative to untreated control; assay type: functional; conditions: read-out: Activity; method in brief: as §3
HL-60(TB) = test: Growth inhibition of human HL-60(TB) cells assessed as cell growth at 10 uM relative to untreated control; assay type: functional; conditions: read-out: Activity
Method in brief: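 NCI DTP NCI-60 screen, first stage: a single dose applied to 60 human tumour cell lines from nine tissue types. Output is reported as growth %.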

M14 = test: Growth inhibition of human M14 cells assessed as cell growth at 10 uM relative to untreated control; assay type: functional; conditions: read-out: Activity; method in brief: as §1
OVCAR-3 = test: Growth inhibition of human OVCAR3 cells assessed as cell growth at 10 uM relative to untreated control; assay type: functional; conditions: read-out: Activity; method in brief: as §2
UACC-62 = test: Growth inhibition of human UACC62 cells assessed as cell growth at 10 uM relative to untreated control; assay type: functional; conditions: read-out: Activity; method in brief: as §3
HCT-15 = test: Growth inhibition of human HCT15 cells assessed as cell growth at 10 uM relative to untreated control; assay type: functional; conditions: read-out: Activity; method in brief: as §1
NCI-H460 = test: Growth inhibition of human NCI-H460 cells assessed as cell growth at 10 uM relative to untreated control; assay type: functional; conditions: read-out: Activity; method in brief: as §2
SF-295 = test: Growth inhibition of human SF295 cells assessed as cell growth at 10 uM relative to untreated control; assay type: functional; conditions: read-out: Activity; method in brief: as §2
TK-10 = test: Growth inhibition of human TK10 cells assessed as cell growth at 10 uM relative to untreated control; assay type: functional; conditions: read-out: Activity; method in brief: as §3
SF-268 = test: Growth inhibition of human SF268 cells assessed as cell growth at 10 uM relative to untreated control; assay type: functional; conditions: read-out: Activity; method in brief: as §2
NCI/ADR-RES = test: Growth inhibition of human NCI/ADR-RES cells assessed as cell growth at 10 uM relative to untreated control; assay type: functional; conditions: read-out: Activity; method in brief: as §2
SK-MEL-28 = test: Growth inhibition of human SK-MEL-28 cells assessed as cell growth at 10 uM relative to untreated control; assay type: functional; conditions: read-out: Activity; method in brief: as §2
EKVX = test: Growth inhibition of human EKVX cells assessed as cell growth at 10 uM relative to untreated control; assay type: functional; conditions: read-out: Activity; method in brief: as §1
MCF7 = test: Growth inhibition of human MCF7 cells assessed as cell growth at 10 uM relative to untreated control; assay type: functional; conditions: read-out: Activity; method in brief: as §2

| SMILES | growth at 10 µM (HCC 2998) | growth at 10 µM (A549) | growth at 10 µM (HT-29) | growth at 10 µM (NCI-H522) | growth at 10 µM (LOX IMVI) | growth at 10 µM (SK-MEL-2) | growth at 10 µM (T47D) | growth at 10 µM (RXF 393) | growth at 10 µM (SK-MEL-5) | growth at 10 µM (SR) | growth at 10 µM (PC-3) | growth at 10 µM (K562) | growth at 10 µM (786-0) | IC50 [1] | growth at 10 µM (ACHN) | growth at 10 µM (NCI-H322M) | growth at 10 µM (CCRF-CEM) | growth at 10 µM (A498) | growth at 10 µM (MOLT-4) | growth at 10 µM (MDA-MB-231) | other results |
| --- | --- | --- | --- | --- | --- | --- | --- | --- | --- | --- | --- | --- | --- | --- | --- | --- | --- | --- | --- | --- | --- |
| N=C1c2nc3n(c2C(=O)c2nc4n(c21)CCCC4)CCCC3 | 87.3% | -30.6% | -13.7% | 10.5% | -68% | 82.7% | 71.9% | 94.8% | -98% | 69.5% | 90.5% | 81.4% | 89% | 3630 nM | 69.4% | 27.7% | 92.9% | 52% | 85.4% | 82.6% | IC50 (DU-145): 300 nM; growth at 10 µM (SF-539): -21.7%; growth at 10 µM (CAKI-1): 88.8%; growth at 10 µM (SNB-19): 30%; growth at 10 µM (HL-60(TB)): 96.3%; growth at 10 µM (M14): -95.6%; growth at 10 µM (OVCAR-3): 98.4%; growth at 10 µM (UACC-62): -85.1%; growth at 10 µM (HCT-15): 6.18%; growth at 10 µM (NCI-H460): 4.62%; growth at 10 µM (SF-295): -85.7%; growth at 10 µM (TK-10): 128%; growth at 10 µM (SF-268): 71.3%; growth at 10 µM (NCI/ADR-RES): 85.7%; growth at 10 µM (SK-MEL-28): -67.2%; growth at 10 µM (EKVX): 95.6%; growth at 10 µM (MCF7): -6.98% |
| O=C1c2nc3n(c2C(=O)c2nc4n(c21)CCCC4)CCCC3 | 88.3% | 99.7% | 104% | 92.3% | 96.1% | 108% | 99.3% | 107% | 87.6% | 101% | 102% | 107% | 111% | > 5000 nM | 99% | 106% | 103% | 99.9% | 111% | 96.8% | IC50 (DU-145): 1990 nM; growth at 10 µM (SF-539): 121%; growth at 10 µM (CAKI-1): 90.7%; growth at 10 µM (SNB-19): 98.6%; growth at 10 µM (HL-60(TB)): 107%; growth at 10 µM (M14): 108%; growth at 10 µM (OVCAR-3): 97%; growth at 10 µM (UACC-62): 99.8%; growth at 10 µM (HCT-15): 103%; growth at 10 µM (NCI-H460): 95%; growth at 10 µM (SF-295): 87.9%; growth at 10 µM (TK-10): 100%; growth at 10 µM (SF-268): 92.3%; growth at 10 µM (NCI/ADR-RES): 103%; growth at 10 µM (SK-MEL-28): 118%; growth at 10 µM (EKVX): 99.9%; growth at 10 µM (MCF7): 101% |
